Results of several laboratories.
Lines come from different studies, so protocols differ.
Observed: cell growth or viability

O=C(NCc1cn(Cc2cccc(Cl)c2)nn1)Nc1ccc(Cl)cc1 gave a viability of 86.1% (Huh-7; CCK-8; 50 µM, 48 h).
COc1cc(NC(=O)c2cnn(-c3ccc([N+](=O)[O-])cc3)c2C(F)(F)F)cc(OC)c1 has an inhibition of 14.1% (LX-2; MTS; 50 µM, 72 h).
For COc1ccc(NC(=O)NCc2cn(Cc3ccccc3C)nn2)cc1, the viability was 84.2% (Huh-7; CCK-8; 50 µM, 48 h).
O=C(Nc1ccc(Cl)cc1)Nc1ccc(-c2cn(Cc3ccc(Cl)cc3)nn2)cc1 gave a viability of 72.8% (Huh-7; CCK-8; 50 µM, 72 h).
With COc1ccc(NC(=O)Nc2cccc(-c3cn(Cc4ccccc4C)nn3)c2)cc1 the viability was 10.5% (Huh-7; CCK-8; 50 µM, 72 h).
O=c1[nH]cc(F)c(=O)[nH]1 gave an inhibition of 81.4% (LX-2; MTS; 50 µM, 72 h).
With Cc1nc(Nc2ncc(C(=O)Nc3c(C)cccc3Cl)s2)cc(N2CC[C@H](O)C2)n1 the inhibition was 15% (Ramos; ATP luminescence; 10 µM, 72 h).
With O=C(Nc1ccc(Cl)cc1)Nc1ccc(-c2cn(Cc3cccc(Cl)c3)nn2)cc1 the viability was 86.7% (Huh-7; CCK-8; 50 µM, 48 h).
O=C(Nc1ccc(Cl)cc1)Nc1cccc(-c2cn(Cc3cccc(Br)c3)nn2)c1 gave a viability of 14.5% (Huh-7; CCK-8; 50 µM, 72 h).
C=C(NC(=O)C(=C)NC(=O)c1csc(C2=N[C@@H]3c4csc(n4)[C@H]4NC(=O)c5csc(n5)[C@H]([C@](C)(O)[C@@H](C)O)NC(=O)[C@H]5CSC(=N5)/C(=C/C)NC(=O)[C@H]([C@@H](C)O)NC(=O)c5csc(n5)[C@]3(CC2)NC(=O)[C@H](C)NC(=O)C(=C)NC(=O)[C@H](C)NC(=O)[C@H]([C@@H](C)CC)N[C@@H]2C=Cc3c([C@H](C)O)cc(nc3[C@H]2O)C(=O)O[C@@H]4C)n1)C(N)=O has an EC50 of 1.5 µM (NCI-H2009).
COc1ccc(NC(=O)Nc2ccc(-c3cn(Cc4ccc(C)cc4)nn3)cc2)cc1 has a viability of 77.3% (Huh-7; CCK-8; 50 µM, 48 h).
The IC50 of O=[N+]([O-])c1ccc(O)c(C=NNc2ccc(Br)cc2)c1 is reported as 16.2 µM (HEK-293T; MTT; 24 h).
